Source: ChEMBL document CHEMBL4513216, “Probing the Open Global Health Chemical Diversity Library for Multistage-Active Starting Points for Next-Generation Antimalarials” (ACS Infect Dis, 2020)

Assay: Toxicity liver stage against HepG2, at 10uM
Assay type: cell-based
Parameters: test concentration 10 uM, cell line HepG2-A16-CD81EGFP
Conditions: human, HepG2-A16-CD81EGFP cells; read-out: INHIBITION
Outline: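 Uninfected HepG2-A16-CD81EGFP cells, 3 × 10^3 per well, 1536-well, plated on prespotted compound at 10 μM final, parasite-free screening media added to match infected plates; puromycin 10 μM positive, DMSO 0.5% negative; run in parallel with 48 h PbLuc assay at 37 °C, 5% CO2; viability by CellTiter-Glo luminescence, normalized to controls.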

Structure (SMILES)	cytotoxicity at 10 µM
CC[C@@H](C)[C@H](NC(=O)NC1CCS(=O)(=O)C1)C(=O)NCc1ccncc1 (stereo partly specified)	-2.56%
Cc1ccc(C(=O)N2CCCC(c3nncn3C)C2)c(C)c1 (stereo unspecified)	-14.1%
O=S(=O)(Cc1ccccc1)NCc1nnc2n1CCC2	16.2%
CNc1cc(C)nc(C2COCCN2CCc2ccc(F)cc2)n1 (stereo unspecified)	3.68%
CNC(=O)[C@@H](c1ccccc1F)N1CCC[C@H]1C(=O)NC1CCCC1	0.344%
O=C(NCc1ccco1)N(CCCO)C1CCCc2ccccc21 (stereo unspecified)	-9.53%
CCOCC1CN(S(C)(=O)=O)Cc2ncn(CC3CC3)c21 (stereo unspecified)	-12%
CS(=O)(=O)NCc1cncc2c1CCN(C(=O)c1cccnc1)C2	5.12%
Cc1cnn(CC2CN(CCc3ccncc3)CCO2)c1 (stereo unspecified)	-13.6%
O=C(c1ccco1)N1CC[C@@H]2[C@H]1CCC(=O)N2c1ccccc1	-110%
Cc1ccc(S(=O)(=O)c2ncccc2CN2CCN(CCO)CC2)cc1	-49.1%
C/C(=C\c1ccco1)CN(C)C(C)Cc1ccccn1 (stereo unspecified)	1.89%
Cc1ccc(N2CCC3(CC2)CNC(=O)CO3)nn1	6.07%
CN(Cc1cc(C2CC2)[nH]n1)C(=O)C(c1cccnc1)N1CCCC1 (stereo unspecified)	-48.1%
Cc1ccc(CN2CCC3(CC(=O)N(c4cccc(F)c4)C3)C2)o1 (stereo unspecified)	-140%
COCCNC1(c2ccc(Cl)cc2)CCOCC1	7.06%
CCN1CCCC1CN(Cc1cc[nH]n1)CC1CCN(CCOC)CC1 (stereo unspecified)	-5.14%
Cc1nccn1CCC(=O)N1CCC2(CCC(=O)N(CC3CC3)C2)CC1	-8.46%
CN(C)C(CNC(=O)c1ccc(-n2cnnn2)cc1)c1ccccc1Cl (stereo unspecified)	-8.16%
CCc1cc(C(=O)N2CCC(c3cc4ncccc4cn3)CC2)no1	-14.4%
O[C@@H]1CN(Cc2cccnc2)C[C@H]1Oc1ccccc1	-23.2%
CCOc1ccccc1CNC(=O)NCC(c1cnn(C)c1)N(C)C (stereo unspecified)	4.15%
Oc1ccc(N2CCN(Cc3cc4c(cc3Br)OCCO4)CC2)cc1	6.87%

Structure (SMILES)	cytotoxicity at 10 µM
CC(C)Cn1cc(NC(=O)c2cccc(N(C)C)c2)cn1	11.8%
COc1ccccc1CNc1c(N2CCN(C(C)=O)CC2)c(=O)c1=O	-0.707%
COc1cc2c(cc1CNC(=O)C(C)n1ccnc1C(C)C)OCCO2 (stereo unspecified)	-1.3%
O=C(CCn1nnc2ccccc2c1=O)N(CC1CCOC1)C1CC1 (stereo unspecified)	-8.5%
Cc1noc(C)c1CN1CCCC1c1nc(-c2ccccc2)no1 (stereo unspecified)	-39.2%
CNC(=O)[C@@H](C1CC1)N1CCC[C@H]1C(=O)NCC(C)C	-2.45%
Cc1cnn(CC2CCCN2C(=O)c2ccc(F)c(F)c2)c1 (stereo unspecified)	-7.68%
COCC(=O)NCc1cc(=O)n2c(n1)CN(Cc1ccsc1)CCC2	0.281%
CN1CCC(N(Cc2ccco2)S(=O)(=O)c2ccc(Br)cc2Cl)CC1	-12.8%
Cc1nn(CCO)c(C)c1CN1CCN(C2CCCCC2)C(=O)C1	0.541%
Cc1nc(C)n(C2CCCN(C(=O)c3ccc4nccn4c3)C2)n1 (stereo unspecified)	-12%
CCc1ccc(CN2CC[C@H]3C[C@H](c4nnc(C)[nH]4)O[C@@H]3C2)o1	-8.51%
Cc1csc(CCNC(=O)C2CCOC2)n1 (stereo unspecified)	-6.17%
Cc1cc(CCCC(=O)NC2CCN(C)C2=O)c(C)s1 (stereo unspecified)	-0.67%
CN1CCN(CCCN(C)S(=O)(=O)C2CCCCC2)CC1	-9.46%
CCn1cc(NC(=O)NCC(c2cccc(OC)c2)N(C)C)cn1 (stereo unspecified)	-7.25%
CCOCCCNC(=O)CN(c1ccc(C)c(C)c1)S(C)(=O)=O	7.74%
COc1ccc(F)cc1C[S+]([O-])CC(=O)NCc1ccccc1 (stereo unspecified)	-8.97%
CC(CNC(=O)CCn1cncn1)N1CCc2ccccc21 (stereo unspecified)	-157%
CN1CCN(Cc2cn3c(n2)CN(CC2CC2)CC3)CC1	-119%
CN(Cc1ccco1)[C@@H]1CN(Cc2ccc(F)cc2)C[C@@H]2CCCO[C@@H]21	2.91%
CN1CC(=O)N(c2cccnc2)Cc2c(NC3CC3)ncnc21	5.28%
O=C1OC2(CCNCC2)CN1CC(=O)N1CCCC1c1nccs1 (stereo unspecified)	-4.92%

Structure (SMILES)	cytotoxicity at 10 µM
CCc1nnc2n1CCN(CC(O)CN1CCC(C)CC1)C2 (stereo unspecified)	-7.37%
c1cn(-c2nccnc2C2CCCN(C3CCOCC3)C2)cn1 (stereo unspecified)	4.19%
Cc1ccc(-c2nc(C(=O)N3CCOCC3)cs2)c(C)c1	0.22%
CN(C)C(=O)CCC[S+]([O-])Cc1cc(Cl)ccc1Cl (stereo unspecified)	12.5%
CN(C)c1nc(N)nc(CN2CCC(c3ccccc3)CC2)n1	7.36%
Cc1nc(C)c(C(=O)NCCNC(=O)Cc2ccc(F)cc2)s1	-5.68%
CC(C)(O)CCc1cccc(C(=O)N2CCC3(CCO3)CC2)c1	-0.864%
O=C(NCC1CCOC1)c1cc(-c2ccc(F)cc2)[nH]n1 (stereo unspecified)	-6.96%
CC(C)(C)c1oc(C(N)=O)cc1CN1CCCCC1CN1CCOCC1 (stereo unspecified)	-11.2%
O=C(NCCC1Cc2ccccc2C1)N1CCCC(O)C1 (stereo unspecified)	22.2%
CN1CCCC1CCNC(=O)c1ccccc1-n1cc(CN)cn1 (stereo unspecified)	3.44%
CN(CCS(C)(=O)=O)C1CCCN(Cc2noc(C3CC3)n2)C1 (stereo unspecified)	14.6%
CS(=O)(=O)N1CCc2ccc(C(=O)N3CCn4ncnc4C3)cc21	-7.79%
NC(=O)C1CCCN1Cc1cccc(NC(=O)c2cccs2)c1 (stereo unspecified)	-12.7%
O=C(CC(F)(F)F)NC(c1ccc(Cl)cc1)c1ncon1 (stereo unspecified)	2.14%
CN1CCC(N2CCC(c3ccccc3C(=O)O)C2)CC1 (stereo unspecified)	-1.05%
O=C(Cc1ccon1)N(CCC(F)(F)F)C1CCCC1	-9.36%
CC1CCN(CCNC(=O)c2ccn(-c3ccccc3)n2)CC1	-5.99%
Cn1cc(CN2CC(C(=O)Nc3ccccc3)C3(CCOCC3)C2)cn1 (stereo unspecified)	-1.96%
Cc1nc(C)c(C(=O)N2CCCC2c2nnc3n2CCCCC3)s1 (stereo unspecified)	-2.62%
CCS(=O)(=O)N1CC(c2nc(-c3cccs3)no2)C1	-7.3%
CCc1c(C)nc2cc(C3CCN(Cc4ccccc4F)C3)nn2c1O (stereo unspecified)	1.7%
O=S(=O)(C1CC1)N1CC[C@@H]2[C@@H]1CCN2Cc1cccs1	5.77%

Structure (SMILES)	cytotoxicity at 10 µM
Cc1cc(SC(C)(C)C)ccc1NC(=O)CNC(N)=O	7.94%
CCOc1ccc(NC(=O)NCCS(=O)(=O)CC)cc1C	-3%
Cc1ccc(-c2noc(CNCC3CN(C)CCO3)n2)cc1F (stereo unspecified)	-1.51%
O=C(NCCc1cccs1)N1CCCC2(CCC(=O)N(C3CC3)C2)C1 (stereo unspecified)	-7.82%
CC(C)NC(=O)Nc1ccc(CNCc2cccc(C#N)c2)cc1	-7.15%
CC1CCN(CCCNC(=O)C2CCCCC2)CC1	-2.63%
Cc1cc(C(=O)N2CCCC3(CNC(=O)O3)C2)c2c(C)nn(C)c2n1 (stereo unspecified)	10.8%
CCc1n[nH]c(C2CN(C(=O)c3nc(C)ncc3Cl)CCO2)n1 (stereo unspecified)	-7.25%
Cc1ccc(CN(C)C(=O)CN2CCOC(Cn3cncn3)C2)o1 (stereo unspecified)	-7.98%
Cc1ncc(C(=O)N2CCCC(C(=O)CCc3ccccc3)C2)s1 (stereo unspecified)	19.4%
CC(=O)N1CCOC(c2cncc(CCC(N)=O)n2)C1 (stereo unspecified)	-2.74%
Cc1cccnc1CN1CCN(C(=O)c2cc(Cl)c[nH]c2=O)CC1	6.22%
Cc1cc(C)c(CNC(=O)N2CCCC2c2cccn2C)c(=O)[nH]1 (stereo unspecified)	-2.82%
COCc1ncn2c1CN(S(=O)(=O)c1cccc(F)c1)CC2	4.06%
Cc1csc(CN2C[C@@H]3CN(CC4CCOCC4)CCO[C@@H]3C2)n1	-109%
CS(=O)(=O)c1ccccc1-n1cc(NC(=O)CC(F)(F)F)cn1	1.42%
Cc1nnc(CN2CCCC2c2ccsc2)o1 (stereo unspecified)	3.22%
Cc1nc(C2CCCN2CC(=O)NCCOc2ccc(F)cc2)no1 (stereo unspecified)	-9.63%
Cc1nc(C)c(CNCc2nnc3n2CCCC3C(F)(F)F)s1 (stereo unspecified)	3.28%
Cc1ccc(S(=O)(=O)n2ccn(C(=O)COc3ccccc3)c2=O)cc1	5.34%
O=C(CCC1CCCO1)NCc1ccc(Br)cc1F (stereo unspecified)	1.6%
CC1CN(C(=O)CN(Cc2ccco2)Cc2cccs2)CCO1 (stereo unspecified)	-7.68%
CC(=O)N(Cc1ncc(C(C)C)o1)C1CCN(Cc2ncc[nH]2)C1 (stereo unspecified)	-6.02%

Structure (SMILES)	cytotoxicity at 10 µM
CC(NC(=O)N1CCC(n2cncn2)CC1)c1ccc(F)cc1 (stereo unspecified)	-3.66%
COCCCNC(=O)CN(C)C(=O)c1cc(C)sc1C	-2.58%
COC(=O)c1cccc(C(=O)N(C)Cc2cccc(F)c2)c1	5.75%
COCCN1CCCC1c1nccnc1Nc1nc(C)cs1 (stereo unspecified)	6.02%
Cc1cc(C(=O)NCc2cccs2)nc(N2CCCC2)n1	-0.438%
COc1ccc(C2CCCCCN2Cc2cn(C)nc2C)cc1 (stereo unspecified)	-4.96%
CCCN1CCC(NN2CCN(C)CC2)CC1	-2.38%
O=C(Nc1ccc(-c2ccccc2)cn1)C1CCN(C(=O)C2CC2)CC1	-14.8%
CCC(CN1CCCCC1)NC(=O)C1(c2ccc(F)cc2)CC1 (stereo unspecified)	1.69%
COc1c(CC2CC(C(=O)O)=NO2)c(Br)c2c(c1OC)OCO2 (stereo unspecified)	6.36%
CN(C1CCc2ccccc2C1)S(C)(=O)=O (stereo unspecified)	-3.78%
CCSc1cncc(N2CCC(C(=O)NC(C)C(C)C)CC2)n1 (stereo unspecified)	-1.81%
CC1CN(C)c2ccccc2CN1C(=O)CSc1ccncc1 (stereo unspecified)	-12.6%
N#CC1(NC(=O)COc2cc(Cl)cc(Cl)c2)CCOCC1	-2.53%
CC(=O)N1CCc2[nH]c(=O)ccc2C1	0.351%
CNS(=O)(=O)c1ccc(C(=O)N2CCCC2c2cnn(C)c2)o1 (stereo unspecified)	-8.28%
c1cncc(OCC2CC3(CCN(CC4CC4)CC3)CO2)c1 (stereo unspecified)	4.95%
Cc1cc(C)n(C2CN(c3nc(N)nc4c3CCCC4)C2)n1	-44.4%
CCC(NC(=O)C1CCN(S(C)(=O)=O)CC1)c1ccc(C)c(C)c1 (stereo unspecified)	-8.06%
